This is an account of results in ChEMBL document CHEMBL1144670, “Synthesis and pharmacology of 1-deoxy analogs of CP-47,497 and CP-55,940” (Bioorg Med Chem, 2008).

One test deals with Cannabinoid receptor 1 (Rattus norvegicus, UniProt P20272). The experiment in a line: Displacement of [3H]CP-55940 from CB1 receptor in Sprague-Dawley rat brain membrane. Type of test: cell membranes.
Test [1] has as its target T1, Cannabinoid receptor 2 (Homo sapiens, UniProt P34972). The experiment in a line: Displacement of [3H]CP-55940 from human cloned CB2 receptor. Background: Displacement assays read how much labelled ligand stays bound in the presence of the test substance.
The nature of test [2]: Selectivity for human cloned CB2 receptor over Sprague Dawley rat brain membrane CB1 receptor.
Test [3] deals with T1, Cannabinoid receptor 2. The note with it: CHO, 3 uM.
The target of test [4] is T1, Cannabinoid receptor 2. Kind of test: Agonist activity at human CB2 receptor expressed in CHO cells by [35S]GTP-gamma-S binding assay. The format is functional, cell-based. The procedure, abridged: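 [35S]GTPγS binding on membranes of CHO cells stably expressing human CB2. 10 µg membrane protein was incubated 1.5 h at 30 °C in 50 mM Tris-HCl pH 7.4, 3 mM MgCl2, 0.2 mM EGTA, 100 mM NaCl, with 10 µM GDP, 0.1 nM [35S]GTPγS, 0.1% BSA and agonist over a concentration range. Nonspecific binding was set with 20 µM GTPγS. Filtration was followed by scintillation counting. EC50 came from nonlinear regression, 3-6 experiments in triplicate.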
(GTPγS resists hydrolysis and so accumulates on activated G proteins.)

Test [5] concerns the target T1, Cannabinoid receptor 2. Kind of test: Agonist activity at human CB2 receptor expressed in CHO cells by [35S]GTP-gamma-S binding assay relative to CP-55940. Type of test: functional, cell-based. The procedure, abridged: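 Same hCB2-CHO membrane [35S]GTPγS assay (10 µM GDP, 0.1 nM radioligand, 1.5 h, 30 °C). Net stimulation at each concentration was expressed as percent of that given by 3 µM CP-55,940, run as an internal standard in each experiment. Emax came from nonlinear regression of the concentration-effect curves, mean ± SEM of 3-6 experiments in triplicate.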

Chain of Cannabinoid receptor 1 (P20272 whole entry): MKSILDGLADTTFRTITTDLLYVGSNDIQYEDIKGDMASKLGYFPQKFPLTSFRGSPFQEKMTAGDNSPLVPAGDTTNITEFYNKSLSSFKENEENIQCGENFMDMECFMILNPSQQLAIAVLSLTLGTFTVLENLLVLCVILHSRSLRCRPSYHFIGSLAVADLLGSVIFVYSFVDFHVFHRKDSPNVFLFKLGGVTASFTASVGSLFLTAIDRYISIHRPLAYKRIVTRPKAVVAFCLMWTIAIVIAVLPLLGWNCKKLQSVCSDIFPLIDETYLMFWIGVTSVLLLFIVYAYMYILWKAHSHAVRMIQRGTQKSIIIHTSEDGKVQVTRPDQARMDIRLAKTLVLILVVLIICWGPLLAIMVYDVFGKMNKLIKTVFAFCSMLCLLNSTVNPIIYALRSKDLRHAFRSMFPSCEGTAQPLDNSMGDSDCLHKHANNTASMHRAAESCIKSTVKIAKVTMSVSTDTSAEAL
T1 sequence (P34972 whole entry): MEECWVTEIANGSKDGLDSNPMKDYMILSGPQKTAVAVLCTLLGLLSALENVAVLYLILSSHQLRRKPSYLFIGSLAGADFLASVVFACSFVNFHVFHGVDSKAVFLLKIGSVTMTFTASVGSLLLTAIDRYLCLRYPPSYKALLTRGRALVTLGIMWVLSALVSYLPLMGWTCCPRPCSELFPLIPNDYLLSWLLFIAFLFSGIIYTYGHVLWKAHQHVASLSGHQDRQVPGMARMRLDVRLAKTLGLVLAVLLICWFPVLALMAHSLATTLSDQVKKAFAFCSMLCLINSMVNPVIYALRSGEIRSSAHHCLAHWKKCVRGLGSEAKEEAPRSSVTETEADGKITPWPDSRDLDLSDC

In general, Ki refers to the dissociation constant of the complex between target and ligand, obtained from inhibition or displacement. Lower therefore signals higher affinity. In the case of `CCCCCCC(C)(C)c1ccc([C@@H]2CCC[C@@H](O)C2)cc1` (relative stereo), the Ki at Cannabinoid receptor 1 was 645 nM; on Cannabinoid receptor 2 [1], 178 nM. Besides, the Ratio Ki in test [2] is 3.6.
On to `CCCCCCC(C)(C)c1ccc([C@H]2CCC[C@@H](O)C2)c(O)c1`, for which, at Cannabinoid receptor 1, affinity was put at a Ki of 2.2 nM.
For `CCC(C)(C)c1ccc([C@@H]2CCC[C@@H](O)C2)cc1` (relative stereo), the Ki at Cannabinoid receptor 1 is > 10000 nM; at Cannabinoid receptor 2 [1], 3760 nM. For the same compound, the Ratio Ki in test [2] is > 2.7.
In the case of `CCCCCCCC(C)(C)c1ccc([C@H]2CCC[C@@H](O)C2)cc1` (relative stereo), the Ki on Cannabinoid receptor 1 amounted to 786 nM; at Cannabinoid receptor 2 [1], 672 nM. In test [2], the Ratio Ki was found to be 1.2.
As for `CC(C)(C)c1ccc([C@H]2CCC[C@@H](O)C2)cc1` (relative stereo), the Ki on Cannabinoid receptor 1 and at Cannabinoid receptor 2 [1] was > 10000 nM throughout.
As to `CCCCC(C)(C)c1ccc([C@@H]2C[C@H](O)CC[C@H]2CCCO)cc1` (relative stereo), the Ki worked out at 579 nM at Cannabinoid receptor 1 and 700 nM on Cannabinoid receptor 2 [1]. In test [2], the Ratio Ki stood at 0.8.
As for `CCCC(C)(C)c1ccc([C@H]2CCC[C@@H](O)C2)cc1` (relative stereo), the Ki on Cannabinoid receptor 1 was > 10000 nM; on Cannabinoid receptor 2 [1] it was 2060 nM. Besides, the Ratio Ki in test [2] was > 4.9.
Take `CCCCCCCC(C)(C)c1ccc([C@@H]2C[C@H](O)CC[C@H]2CCCO)cc1` (relative stereo): the Ki worked out at 266 nM on Cannabinoid receptor 1 and 173 nM on Cannabinoid receptor 2 [1]. Also, the Ratio Ki in test [2] came to 1.5.
`CCCCCCCCC(C)(C)c1ccc([C@H]2CCC[C@@H](O)C2)cc1` (relative stereo): the Ki stood at 1710 nM on Cannabinoid receptor 1 and 1120 nM at Cannabinoid receptor 2 [1]. In addition, the Ratio Ki in test [2] came to 1.5.
Usually Emax stands for the maximal effect, on the per cent scale that the assay sets. As to `CCCCCCC(C)(C)c1ccc([C@@H]2C[C@H](O)CC[C@H]2CCCO)c(O)c1`, the Emax on Cannabinoid receptor 2 [3] stood at 85%.
Take `CC(C)(C)c1ccc([C@@H]2C[C@H](O)CC[C@H]2CCCO)cc1` (relative stereo): the Ki on Cannabinoid receptor 1 and at Cannabinoid receptor 2 [1] was > 10000 nM each time.
In the case of `CCCCCC(C)(C)c1ccc([C@H]2CCC[C@@H](O)C2)cc1` (relative stereo), the Ki was determined as 2110 nM on Cannabinoid receptor 1 and 460 nM at Cannabinoid receptor 2 [1]. Also, in test [2], the Ratio Ki is 4.6.
Turning to `CCCC(C)(C)c1ccc([C@@H]2C[C@H](O)CC[C@H]2CCCO)cc1` (relative stereo), the Ki on Cannabinoid receptor 1 was found to be 3800 nM; at Cannabinoid receptor 2 [1], 1780 nM. The Ratio Ki in test [2] was determined as 2.1.
Regarding `CCCCCCC(C)(C)c1ccc([C@@H]2C[C@H](O)CC[C@H]2CCCO)cc1` (relative stereo), the values for the Ki at Cannabinoid receptor 1 and on Cannabinoid receptor 2 [1] were 547 nM and 238 nM, respectively. The Ratio Ki in test [2] came out at 2.3.
Take `CCCCC(C)(C)c1ccc([C@@H]2CCC[C@@H](O)C2)cc1` (relative stereo): the Ki at Cannabinoid receptor 1 stood at 1730 nM; at Cannabinoid receptor 2 [1] it was 546 nM. Moreover, in test [2], the Ratio Ki stood at 3.2.
Take `CCCC(C)(C)c1ccc([C@@H]2CCC[C@@H](O)C2)cc1` (relative stereo): the Ki was 8630 nM at Cannabinoid receptor 1 and 1510 nM on Cannabinoid receptor 2 [1]. For the same compound, in test [2], the Ratio Ki came to 5.7.
`CCCCCC(C)(C)c1ccc([C@@H]2C[C@H](O)CC[C@H]2CCCO)cc1` (relative stereo): the figures for the Ki on Cannabinoid receptor 1 and on Cannabinoid receptor 2 [1] were 308 nM and 221 nM, respectively. In test [2], the Ratio Ki was 1.4.
Turning to `CCC(C)(C)c1ccc([C@H]2CCC[C@@H](O)C2)cc1` (relative stereo), the Ki on Cannabinoid receptor 1 is > 10000 nM; at Cannabinoid receptor 2 [1], 3970 nM. Besides, in test [2], the Ratio Ki was > 2.5.
`CCCCCCCCC(C)(C)c1ccc([C@@H]2C[C@H](O)CC[C@H]2CCCO)cc1` (relative stereo): the Ki at Cannabinoid receptor 1 is 566 nM; on Cannabinoid receptor 2 [1], 421 nM. For the same compound, in test [2], the Ratio Ki came out at 1.3.
With `CCCCC(C)(C)c1ccc([C@H]2CCC[C@@H](O)C2)cc1` (relative stereo), the Ki on Cannabinoid receptor 1 is > 10000 nM; on Cannabinoid receptor 2 [1], 639 nM. In addition, the Ratio Ki in test [2] is > 16.
In the case of `CCCCCCCCC(C)(C)c1ccc([C@@H]2CCC[C@@H](O)C2)cc1` (relative stereo), the Ki on Cannabinoid receptor 1 came to 749 nM; on Cannabinoid receptor 2 [1] it was 1080 nM. Besides, the Ratio Ki in test [2] came to 0.7.
`CC(C)(C)c1ccc([C@@H]2CCC[C@@H](O)C2)cc1` (relative stereo): the Ki at Cannabinoid receptor 1 and on Cannabinoid receptor 2 [1] was > 10000 nM throughout.
With `CCCCCCC(C)(C)c1ccc([C@H]2CCC[C@@H](O)C2)cc1` (relative stereo), the Ki on Cannabinoid receptor 1 is 2950 nM; on Cannabinoid receptor 2 [1], 231 nM. For the same compound, the Ratio Ki in test [2] was found to be 13.
With `CCC(C)(C)c1ccc([C@@H]2C[C@H](O)CC[C@H]2CCCO)cc1` (relative stereo), the Ki was > 10000 nM on Cannabinoid receptor 1 and 1360 nM at Cannabinoid receptor 2 [1]. Also, the Ratio Ki in test [2] is > 7.3.
As for `CCCCCCCC(C)(C)c1ccc([C@@H]2CCC[C@@H](O)C2)cc1`, the Ki at Cannabinoid receptor 1 was determined as 193 nM; at Cannabinoid receptor 2 [1], 154 nM. Besides, the Ratio Ki in test [2] is 1.3.
One may read the EC50 as the concentration giving half of the maximal effect. Turning to `CCCCCC(C)(C)c1ccc([C@@H]2CCC[C@@H](O)C2)cc1` (relative stereo), the Ki amounted to 1030 nM on Cannabinoid receptor 1 and 215 nM on Cannabinoid receptor 2 [1]. Also, it took 39.6 nM to reach a half-maximal effect at Cannabinoid receptor 2 [4] (EC50). In addition, the Ratio Ki in test [2] is 4.8. Also, the Emax on Cannabinoid receptor 2 [5] was 66%.
